According to ChEMBL document CHEMBL3286129, “Optimization of peptidomimetic boronates bearing a P3 bicyclic scaffold as proteasome inhibitors” (Eur J Med Chem, 2014):

Key:
KM12 = experiment: Growth inhibition of human KM12 cells; assay type: functional
SW-620 = experiment: Growth inhibition of human SW620 cells; assay type: functional
[1] = Growth inhibition of human SF539 cells; assay type: functional
U-251 = experiment: Growth inhibition of human U251 cells; assay type: functional
Malme-3M = experiment: Growth inhibition of human MALME-3M cells; assay type: functional
MDA-MB-435 = experiment: Growth inhibition of human MDA-MB-435 cells; assay type: functional
SK-MEL-2 = experiment: Growth inhibition of human SK-MEL-2 cells; assay type: functional
[2] = Growth inhibition of human UACC62 cells; assay type: functional; conditions: UACC-62
IGROV-1 = experiment: Growth inhibition of human IGROV1 cells; assay type: functional
[3] = Growth inhibition of human OVCAR3 cells; assay type: functional; conditions: OVCAR-3
[4] = Growth inhibition of human OVCAR4 cells; assay type: functional
[5] = Growth inhibition of human OVCAR5 cells; assay type: functional; conditions: OVCAR-5
[6] = Growth inhibition of human NCI-ADR-RES cells; assay type: functional
SK-OV-3 = experiment: Growth inhibition of human SKOV3 cells; assay type: functional
A498 = experiment: Growth inhibition of human A498 cells; assay type: functional
ACHN = experiment: Growth inhibition of human ACHN cells; assay type: functional
CAKI-1 = experiment: Growth inhibition of human CAKI-1 cells; assay type: functional
SN12C = experiment: Growth inhibition of human SN12C cells; assay type: functional
TK-10 = experiment: Growth inhibition of human TK10 cells; assay type: functional
[7] = Growth inhibition of human UO31 cells; assay type: functional; conditions: UO-31
T47D = experiment: Growth inhibition of human T47D cells; assay type: functional
[8] = molecular target: T1, Proteasome Macropain subunit MB1 (Homo sapiens) (UniProt P28074); experiment: Inhibition of chymotrypsin-like activity of 20S proteasome in human erythrocytes using Suc-Leu-Leu-Val-Tyr-AMC as substrate at 20 uM by fluorescence assay relative to control
T1 sequence (whole entry): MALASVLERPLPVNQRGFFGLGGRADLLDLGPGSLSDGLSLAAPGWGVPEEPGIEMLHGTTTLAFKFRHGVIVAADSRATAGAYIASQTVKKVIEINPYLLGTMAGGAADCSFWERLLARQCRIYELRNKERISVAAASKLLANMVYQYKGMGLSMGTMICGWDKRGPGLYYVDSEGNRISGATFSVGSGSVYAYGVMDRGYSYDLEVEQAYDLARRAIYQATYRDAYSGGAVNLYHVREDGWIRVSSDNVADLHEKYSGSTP
In short: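 Single inhibitor concentration, equivalent DMSO as negative control. AMC fluorescence read at ex 380/em 460 nm; percent inhibition of ChT-L activity.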

Chymotrypsinogen A = Chymotrypsinogen A (Bos taurus, UniProt P00766); experiment: Inhibition of bovine pancreatic alpha-chymotrypsin using Suc-Leu-Leu-Val-Tyr-AMC as substrate by fluorescence assay
In short: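 Enzyme incubated at 20 °C in 50 mM Tris pH 8.0, 100 mM NaCl, 5 mM EDTA, 7.5% DMSO with varied inhibitor concentrations. Substrate hydrolysis followed for 10 min. Ki from progress curves; mean of three determinations.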

[9] = Cytotoxicity against human NSCLC cells assessed as cell growth at 10 uM relative to control; assay type: functional; conditions: read-out: Activity
In short: (§1)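 Single-concentration screen against a panel of human cancer cell lines. Each value is the mean percent growth across the cell lines of that tumour subpanel.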

[10] = Cytotoxicity against human colon cancer cells assessed as cell growth at 10 uM relative to control; assay type: functional; conditions: Cancer cell lines, read-out: Activity; in short: as §1
[11] = Cytotoxicity against human CNSC cells assessed as cell growth at 10 uM relative to control; assay type: functional; conditions: read-out: Activity; in short: as §1
[12] = Cytotoxicity against human melanoma cells assessed as cell growth at 10 uM relative to control; assay type: functional; conditions: read-out: Activity; in short: as §1
[13] = Cytotoxicity against human ovarian cancer cells assessed as cell growth at 10 uM relative to control; assay type: functional; conditions: Cancer cell lines, read-out: Activity; in short: as §1
[14] = Cytotoxicity against human prostate cancer cells assessed as cell growth at 10 uM relative to control; assay type: functional; conditions: Cancer cell lines, read-out: Activity; in short: as §1
K562 = experiment: Growth inhibition of human K562 cells; assay type: functional
[15] = Growth inhibition of human MOLT4 cells; assay type: functional
SR = experiment: Growth inhibition of human SR cells; assay type: functional
HOP-62 = experiment: Growth inhibition of human HOP62 cells; assay type: functional
[16] = Growth inhibition of human HOP92 cells; assay type: functional
NCI-H226 = experiment: Growth inhibition of human NCI-H226 cells; assay type: functional
[17] = read-out: LC50 (the source's name)

SMILES: CC(C)C[C@H](NC(=O)CCn1ccc2ncccc2c1=O)B(O)O
- GI50 (KM12): 17 µM
- LC50 (KM12): > 100 µM
- TGI (KM12): 49.6 µM
- GI50 (SW-620): 4.62 µM
- LC50 (SW-620): > 100 µM
- TGI (SW-620): > 100 µM
- GI50 ([1]; SF-539): 2.76 µM
- TGI ([1]; SF-539): 8.38 µM
- CC50 ([1]; SF-539, read-out: LC50 (the source's name)): > 100 µM
- GI50 (U-251): 33 µM
- TGI (U-251): > 100 µM
- CC50 (U-251; [17]): > 100 µM
- GI50 (Malme-3M): 5.12 µM
- TGI (Malme-3M): 62.2 µM
- CC50 (Malme-3M; [17]): > 100 µM
- GI50 (MDA-MB-435): 2.41 µM
- TGI (MDA-MB-435): 7.02 µM
- CC50 (MDA-MB-435; [17]): 67.8 µM
- GI50 (SK-MEL-2): 18.3 µM
- LC50 (SK-MEL-2): > 100 µM
- TGI (SK-MEL-2): > 100 µM
- GI50 [2]: 5.55 µM
- LC50 (concentration killing 50% of cells) [2]: > 100 µM
- TGI [2]: 48.8 µM
- GI50 (IGROV-1): 60.2 µM
- LC50 (IGROV-1): > 100 µM
- TGI (IGROV-1): > 100 µM
- GI50 [3]: 4.65 µM
- LC50 (concentration killing 50% of cells) [3]: > 100 µM
- TGI [3]: 31.9 µM
- GI50 ([4]; OVCAR-4): 28.4 µM
- TGI ([4]; OVCAR-4): > 100 µM
- CC50 ([4]; OVCAR-4, read-out: LC50 (the source's name)): > 100 µM
- GI50 [5]: 17.1 µM
- LC50 [5]: > 100 µM
- TGI [5]: > 100 µM
- GI50 [6]: > 100 µM
- LC50 [6]: > 100 µM
- TGI [6]: > 100 µM
- GI50 (SK-OV-3): > 100 µM
- LC50 (SK-OV-3): > 100 µM
- TGI (SK-OV-3): > 100 µM
- GI50 (A498): 3.07 µM
- LC50 (A498): > 100 µM
- TGI (A498): 24.3 µM
- GI50 (ACHN): 9.15 µM
- TGI (ACHN): > 100 µM
- CC50 (ACHN; [17]): > 100 µM
- GI50 (CAKI-1): 19.4 µM
- TGI (CAKI-1): > 100 µM
- CC50 (CAKI-1; [17]): > 100 µM
- GI50 (SN12C): 18 µM
- TGI (SN12C): > 100 µM
- CC50 (SN12C; [17]): > 100 µM
- GI50 (TK-10): 5.16 µM
- LC50 (TK-10): > 100 µM
- TGI (TK-10): 47.7 µM
- GI50 [7]: 19.4 µM
- LC50 [7]: > 100 µM
- TGI [7]: > 100 µM
- GI50 (T47D): 4.67 µM
- TGI (T47D): > 100 µM
- CC50 (T47D; [17]): > 100 µM
- inhibition [8]: > 40%
- Ki (Chymotrypsinogen A): Not Active
- growth at 10 µM [9]: 80.3%
- growth at 10 µM [10]: 78.1%
- growth at 10 µM [11]: 82.9%
- growth at 10 µM [12]: 60.4%
- growth at 10 µM [13]: 84.2%
- growth at 10 µM [14]: 98.5%
- GI50 (K562): 17.2 µM
- TGI (K562): > 100 µM
- CC50 (K562; [17]): > 100 µM
- GI50 ([15]; MOLT-4): 3.3 µM
- TGI ([15]; MOLT-4): > 100 µM
- CC50 ([15]; MOLT-4, read-out: LC50 (the source's name)): > 100 µM
- GI50 (SR): 3.18 µM
- TGI (SR): > 100 µM
- CC50 (SR; [17]): > 100 µM
- GI50 (HOP-62): 29.8 µM
- TGI (HOP-62): > 100 µM
- CC50 (HOP-62; [17]): > 100 µM
- GI50 ([16]; HOP-92): 16.8 µM
- TGI ([16]; HOP-92): 71.3 µM
- CC50 ([16]; HOP-92, read-out: LC50 (the source's name)): > 100 µM
- GI50 (NCI-H226): 2.68 µM
- TGI (NCI-H226): 8.9 µM
- CC50 (NCI-H226; [17]): 48 µM
